Here are results for ten compounds from ChEMBL document CHEMBL1125422, “Low molecular weight proteins as carriers for renal drug targeting. Preparation of drug-protein conjugates and drug-spacer derivatives and their catabolism in renal cortex homogenates and lysosomal lysates” (J Med Chem, 1992).

The species entered for data set [1] is Rattus norvegicus. In words: Lysozyme-conjugated prodrugs: in vitro stability in rat cortical homogenate at pH 7.4. In kind it is functional. An outline of the steps: (§1)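 Renal cortices from three male Wistar rats were perfused, pooled, homogenized in 0.3 M sucrose and lysed by 10 freeze–thaw cycles. Conjugate was incubated with 250 μL homogenate in 0.1 M phosphate buffer, pH 5.0 or 7.4, to 1.0 mL for 24 h. Samples were deproteinized and analyzed by HPLC with internal standard. Release is % parent compound, mean of ≥2 incubations.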

The species entered for data set [2] is Rattus norvegicus. In words: Lysozyme-conjugated prodrugs: in vitro stability in rat cortical homogenate at pH 5. In kind it is functional. An outline of the steps:
as §1

The species named for data set [3] is Rattus norvegicus. In words: (§2) Lysozyme-conjugated prodrugs: in vitro stability at pH 5. Type of data set: functional. An outline of the steps: (§3)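 Conjugate incubated 24 h in pH 5.0 buffer, pH 7.4 buffer, or plasma buffered at pH 7.4. Samples were deproteinized with ACN, MeOH or 2 N HCl, centrifuged, and analyzed by RP-HPLC against an internal standard. Release is % parent drug = parent/(parent + derivative) from IS-normalized peak-area ratios, mean of at least two separate incubations.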

The species entered for data set [4] is Rattus norvegicus. The data set is described as follows: Lysozyme-conjugated prodrugs: in vitro stability in lysosomal lysate at pH 5. In kind it is functional. An outline of the steps: (§4)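 Lysosomes isolated from pooled male Wistar rat kidney cortex by differential centrifugation, then lysed by 10 freeze–thaw cycles in liquid N2. 100 μL lysate diluted to 1.0 mL with 0.1 M phosphate buffer, pH 5.0 or 7.4. Samples were deproteinized and analysed by RP-HPLC against an internal standard. Parent drug released after 24 h, as a percentage, mean of ≥2 incubations.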

The species entered for data set [5] is Rattus norvegicus. In words: Lysozyme-conjugated prodrugs: in vitro stability in lysosomal lysate at pH 7.4. In kind it is functional. The method in brief: as §4
The species named for data set [6] is Rattus norvegicus. In words: (§5) Lysozyme-conjugated prodrugs: in vitro stability at pH 7.4. In kind it is functional. The method in brief:
as §3

The species entered for data set [7] is Rattus norvegicus. The data set is described as follows: Lysozyme-conjugated prodrugs: in vitro stability in buffered plasma at pH 7.4. Type of data set: functional. An outline of the steps: as §3
The species entered for data set [8] is Rattus norvegicus. Described as §2. Type of data set: ADME. An outline of the steps:
as §3

The species named for data set [9] is Rattus norvegicus. The data set is described as §2. Type of data set: functional. An outline of the steps: as §3
The source holds these as a separate data set.

The species entered for data set [10] is Rattus norvegicus. The data set is described as §5. Type of data set: functional. The method in brief: as §3
This is another data set of the same source.

For data set [11], the species on record is Rattus norvegicus. The description is as §2. Type of data set: functional. The method in brief: as §3
The source holds these as a separate data set.

Data set [12] is filed under the species Rattus norvegicus. The data set is described as §5. In kind it is functional. The method in brief: as §3
The source holds these as a separate data set.

The species entered for data set [13] is Rattus norvegicus. Described as §5. Type of data set: functional. An outline of the steps: as §3
The source holds these as a separate data set.

The species entered for data set [14] is Rattus norvegicus. Described as §5. In kind it is functional. An outline of the steps: as §3
The source holds these as a separate data set.

Regarding `Nc1ccc2ccccc2c1`, the Drug release result in the data set listed under Rattus norvegicus [1], in the data set listed under Rattus norvegicus [2], in the data set filed under Rattus norvegicus [3], in the data set listed under Rattus norvegicus [4], in the data set listed under Rattus norvegicus [5] and in the data set filed under Rattus norvegicus [6] was “Stable” each time.

`COc1ccc2c(c1)c(CC(=O)O)c(C)n2C(=O)c1ccc(Cl)cc1`: the Drug release result in the data set listed under Rattus norvegicus [7], in the data set filed under Rattus norvegicus [1], in the data set listed under Rattus norvegicus [2], in the data set listed under Rattus norvegicus [3], in the data set listed under Rattus norvegicus [4] and in the data set listed under Rattus norvegicus [6] was “Stable” in each case.

In the case of `COc1ccc2cc([C@H](C)C(=O)O)ccc2c1` [NAPROXEN], the Drug release result in the data set filed under Rattus norvegicus [7] was “Stable”; in the data set filed under Rattus norvegicus [8] it was 0%; in the data set filed under Rattus norvegicus [1] it was “Stable”; in the data set listed under Rattus norvegicus [9], 0%; in the data set filed under Rattus norvegicus [2], “Stable”; in the data set listed under Rattus norvegicus [3], “Stable”. Moreover, the Drug release entry in the data set listed under Rattus norvegicus [4] is “Stable”; in the data set listed under Rattus norvegicus [10] it was 0%; in the data set filed under Rattus norvegicus [5], “Stable”; in the data set filed under Rattus norvegicus [6], “Stable”; in the data set listed under Rattus norvegicus [11] it was 0%; in the data set listed under Rattus norvegicus [12], 0%. The Drug release in the data set listed under Rattus norvegicus [13] and in the data set filed under Rattus norvegicus [14] was 0% each time.

With `Nc1nc(N)c2nc(-c3ccccc3)c(N)nc2n1`, the Drug release entry in the data set listed under Rattus norvegicus [1], in the data set filed under Rattus norvegicus [2], in the data set filed under Rattus norvegicus [3] and in the data set filed under Rattus norvegicus [6] was “Stable” in each case.

As for `COc1ccc2cc(C(C)C(=O)N[C@@H](Cc3ccc(O)cc3)C(=O)NCC(=O)NCC(=O)O)ccc2c1` (stereo in doubt; 1e), the Drug release in the data set filed under Rattus norvegicus [8] is given as < 1%; in the data set listed under Rattus norvegicus [9], <1%; in the data set filed under Rattus norvegicus [10], <1%; in the data set filed under Rattus norvegicus [11], <1%; in the data set filed under Rattus norvegicus [12], <1%; in the data set listed under Rattus norvegicus [13], <1%. In addition, the Drug release in the data set listed under Rattus norvegicus [14] is given as <1%.

Regarding `COc1ccc2cc(C(C)C(=O)NC(CC(C)C)C(=O)O)ccc2c1` (configuration not stated), the Drug release in the data set listed under Rattus norvegicus [8] is reported as < 1%; in the data set listed under Rattus norvegicus [9], <1%; in the data set filed under Rattus norvegicus [10] it was <1%; in the data set filed under Rattus norvegicus [11], <1%; in the data set listed under Rattus norvegicus [12], <1%; in the data set filed under Rattus norvegicus [13], <1%. Besides, the Drug release in the data set listed under Rattus norvegicus [14] was <1%.

In the case of `COc1ccc2cc(C(C)C(=O)N[C@@H](CC(C)C)C(=O)NCC(=O)NCC(=O)O)ccc2c1` (stereo in doubt; 1c), the Drug release is listed as < 1% in the data set listed under Rattus norvegicus [8]; <1% in the data set filed under Rattus norvegicus [9]; <1% in the data set filed under Rattus norvegicus [10]; <1% in the data set listed under Rattus norvegicus [11]; <1% in the data set filed under Rattus norvegicus [12]; <1% in the data set listed under Rattus norvegicus [13]. Moreover, the Drug release in the data set filed under Rattus norvegicus [14] is <1%.

Regarding `COc1ccc2cc(C(C)C(=O)OCC(=O)O)ccc2c1` (configuration not stated), the Drug release in the data set filed under Rattus norvegicus [8] is 1%; in the data set filed under Rattus norvegicus [9], 45%; in the data set filed under Rattus norvegicus [10] it was 2%; in the data set listed under Rattus norvegicus [11], 81%; in the data set filed under Rattus norvegicus [12] it was 5%; in the data set filed under Rattus norvegicus [13], 8%. The Drug release in the data set filed under Rattus norvegicus [14] was determined as 8%.

Turning to `COc1ccc2cc(C(C)C(=O)NCCCC[C@H](N)C(=O)O)ccc2c1` (some centres not stated), the Drug release in the data set filed under Rattus norvegicus [8], in the data set listed under Rattus norvegicus [9], in the data set listed under Rattus norvegicus [10], in the data set filed under Rattus norvegicus [11], in the data set listed under Rattus norvegicus [12] and in the data set filed under Rattus norvegicus [13] was 0% in each case. The Drug release in the data set filed under Rattus norvegicus [14] was 0%.

On to `COc1ccc2cc(C(C)C(=O)NC(Cc3ccc(O)cc3)C(=O)O)ccc2c1` (configuration not stated), for which the Drug release in the data set filed under Rattus norvegicus [8] is < 1%; in the data set filed under Rattus norvegicus [9] it was <1%; in the data set filed under Rattus norvegicus [10], <1%; in the data set filed under Rattus norvegicus [11], <1%; in the data set listed under Rattus norvegicus [12], <1%; in the data set filed under Rattus norvegicus [13] it was <1%. Also, the Drug release in the data set listed under Rattus norvegicus [14] was <1%.
